Experiments:
[1] = Cytotoxicity against african green monkey Vero cells after 72 hrs by MTT assay; format: cell-based; settings: chlorocebus sabaeus, read-out: MIC50
Method in brief: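 Vero cells (ATCC CCL-81) in MEM with 10% FBS, 1% PennStrep and 1% Glutamax, seeded at 3.0 × 10^4 cells/well and left to adhere overnight. Compound in DMSO added to final 100 to 0.16 μM, in triplicate, for 72 h at 37 °C, 4.5% CO2. MTT 1.0 mg/mL in phenol red-free RPMI for 3 h, formazan dissolved in isopropanol. A570 minus A690 gave % viability vs DMSO control; dose-response curves gave 50% growth-inhibitory concentration.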

[2] = tested on: Escherichia coli; assay: Antimicrobial activity against Escherichia coli ATCC 25922 after 24 to 48 hrs; format: functional
Method in brief: (§1)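 Broth microdilution at 37 °C. Glycerol stocks streaked on 1.5% agar for 24 h. Single colonies grown in broth to OD600 1.0: trypticase soy for E. coli, P. aeruginosa and S. aureus; nutrient broth for A. baumannii and K. pneumoniae; brain heart infusion for E. faecalis. Diluted to OD600 0.003 with compound dilutions from DMSO stocks. OD600 read at 24 and 48 h, 690 nm background subtracted, normalized to DMSO control; MIC99.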

[3] = tested on: Candida albicans; assay: Antifungal activity against Candida albicans ATCC 10231 after 24 to 48 hrs; format: functional
Method in brief: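 C. albicans streaked from glycerol stock onto YM agar and grown at 30 °C for 24 h. A single colony was grown in YM broth to OD600 1.0, diluted to OD600 0.003 and incubated with compound dilutions from DMSO stocks. Read at 600 nm at 24 and 48 h, 690 nm background subtracted, normalized to DMSO controls; MIC99.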

[4] = tested on: Staphylococcus aureus; assay: Antimicrobial activity against methicillin-resistant Staphylococcus aureus ATCC 43300 after 24 to 48 hrs; format: functional
Method in brief: (§2)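 Streaked from glycerol stock onto trypticase soy agar, 37 °C, 24 h. Single colonies were grown in trypticase soy broth to OD600 1.0 and diluted to OD600 0.003. Cells were incubated with compound at varying concentrations (1% DMSO stocks). Absorbance was read at 600 nm at 24 and 48 h, minus 690 nm background and relative to DMSO controls.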

[5] = tested on: Enterococcus faecalis; assay: Antimicrobial activity against Enterococcus faecalis ATCC 51299 after 24 to 48 hrs; format: functional; method in brief: as §1
[6] = tested on: Mycolicibacterium smegmatis; assay: Antimicrobial activity against Mycobacterium smegmatis ATCC 607 after 24 to 48 hrs; format: functional
Method in brief: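 M. smegmatis streaked from glycerol stock onto nutrient agar (1.5%), then grown at 37 °C in nutrient broth with Tyloxapol added to prevent clumping, to OD600 1.0. Diluted to OD600 0.003 and exposed to compound dilutions from DMSO stocks. Absorbance at 600 nm read at 24 and 48 h, 690 nm background subtracted, normalized to DMSO controls; MIC99.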

[7] = tested on: Mycobacterium tuberculosis; assay: Antimicrobial activity against Mycobacterium tuberculosis H37Rv after 24 to 48 hrs; format: functional
[8] = tested on: Staphylococcus aureus; assay: Antimicrobial activity against methicillin-resistant Staphylococcus aureus clinical isolate IDRL 6169 after 24 to 48 hrs; format: functional; method in brief: as §2
[9] = tested on: Mycolicibacterium smegmatis; assay: Antimicrobial activity against Mycobacterium smegmatis MC24517 after 24 to 48 hrs; format: functional
Method in brief: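 Grown from glycerol stock on nutrient agar (1.5%) at 37 °C for 24 h, with Tyloxapol added to prevent clumping. Colonies were grown in nutrient broth to OD600 1.0, diluted to OD600 0.003 and incubated with compound dilutions (1% DMSO stocks). OD600 was read at 24 and 48 h, corrected for 690 nm background and standardised to DMSO controls.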

[10] = tested on: Bacillus subtilis; assay: Antimicrobial activity against Bacillus subtilis ATCC 6633 after 24 to 48 hrs; format: functional
[11] = tested on: Klebsiella pneumoniae; assay: Antimicrobial activity against Klebsiella pneumoniae ATCC 13883 after 24 to 48 hrs; format: functional; method in brief: as §1
[12] = tested on: Acinetobacter baumannii; assay: Antimicrobial activity against Acinetobacter baumannii ATCC 19606 after 24 to 48 hrs; format: functional; settings: ATCC 19606 = CIP 70.34 = JCM 6841; method in brief: as §1
[13] = tested on: Staphylococcus aureus; assay: Antimicrobial activity against methicillin-susceptible Staphylococcus aureus clinical isolate IDRL 8545 after 24 to 48 hrs; format: functional; method in brief: as §1
[14] = tested on: Pseudomonas aeruginosa; assay: Antimicrobial activity against Pseudomonas aeruginosa ATCC 27853 after 24 to 48 hrs; format: functional; method in brief: as §1

Compound: O=CNCCCC[C@@H](NC(=O)[C@@H]1COC(c2ccccc2O)=N1)C(=O)O
- CC50 at 72 h [1]: 154 µM
- MIC99 [2]: > 100 µM
- MIC99 [3]: > 100 µM
- MIC99 [4]: > 100 µM
- MIC99 [5]: > 100 µM
- MIC99 [6]: > 100 µM
- MIC99 [7]: > 200 µM
- MIC99 [8]: > 100 µM
- MIC99 [9]: > 100 µM
- MIC99 [10]: > 100 µM
- MIC99 [11]: > 100 µM
- MIC99 [12]: > 100 µM
- MIC99 [13]: > 100 µM
- MIC99 [14]: > 100 µM

Compound: O=CNCCCC[C@@H](NC(=O)[C@H]1COC(c2ccccc2O)=N1)C(=O)O
- CC50 at 72 h [1]: > 200 µM
- MIC99 [2]: > 100 µM
- MIC99 [3]: > 100 µM
- MIC99 [4]: > 100 µM
- MIC99 [5]: > 100 µM
- MIC99 [6]: > 100 µM
- MIC99 [7]: > 200 µM
- MIC99 [8]: > 100 µM
- MIC99 [9]: > 100 µM
- MIC99 [10]: > 100 µM
- MIC99 [11]: > 100 µM
- MIC99 [12]: > 100 µM
- MIC99 [13]: > 100 µM
- MIC99 [14]: > 100 µM

Compound: O=CNCCCC[C@H](NC(=O)[C@H]1COC(c2ccccc2O)=N1)C(=O)O
- CC50 at 72 h [1]: > 200 µM
- MIC99 [2]: > 100 µM
- MIC99 [3]: > 100 µM
- MIC99 [4]: > 100 µM
- MIC99 [5]: > 100 µM
- MIC99 [6]: > 100 µM
- MIC99 [7]: > 200 µM
- MIC99 [8]: > 100 µM
- MIC99 [9]: > 100 µM
- MIC99 [10]: > 100 µM
- MIC99 [11]: > 100 µM
- MIC99 [12]: > 100 µM
- MIC99 [13]: > 100 µM
- MIC99 [14]: > 100 µM

Compound: O=CNCCCC[C@H](NC(=O)[C@@H]1COC(c2ccccc2O)=N1)C(=O)O
- CC50 at 72 h [1]: 164 µM
- MIC99 [2]: > 100 µM
- MIC99 [3]: > 100 µM
- MIC99 [4]: > 100 µM
- MIC99 [5]: > 100 µM
- MIC99 [6]: > 100 µM
- MIC99 [7]: > 200 µM
- MIC99 [8]: > 100 µM
- MIC99 [9]: > 100 µM
- MIC99 [10]: > 100 µM
- MIC99 [11]: > 100 µM
- MIC99 [12]: > 100 µM
- MIC99 [13]: > 100 µM
- MIC99 [14]: > 100 µM

Compound: O=CNCCCCC(NC(=O)C1COC(c2ccccc2O)=N1)C(=O)O (stereo unspecified) [TRANSVALENCIN Z]
- MIC99 [2]: > 64 µg/mL
- MIC99 [3]: > 64 µg/mL
- MIC99 [4]: 1 µg/mL
- MIC99 [6]: 0.125 µg/mL
- MIC99 [10]: 16 µg/mL

— ChEMBL document CHEMBL2062518, “Total synthesis and biological evaluation of transvalencin Z” (J Nat Prod, 2012)
